From ChEMBL document CHEMBL4118256, “Second Generation of Mannich Base-Type Derivatives with in Vivo Activity against Trypanosoma cruzi” (J Med Chem, 2018)

Experiments:
Trypanosoma cruzi [1] = experiment: Trypanocidal activity against Trypanosoma cruzi IRHOD/CO/2008/SN3 DTU 1 epimastigotes after 48 hrs by resazurin dye based assay; format: functional, organism-based; conditions: IRHOD/CO/2008/SN3 DTU 1, 48 h
How it was run: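 Exponential-phase epimastigotes were seeded at 5×10^5 mL^-1 with compounds at 100–0.2 µM (DMSO 0.01% v/v) at 28 °C. After 48 h, resazurin was added for another 24 h. SDS was then added and absorbance read at 570 and 600 nm.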

Vero = experiment: Cytotoxicity against African green monkey Vero cells assessed as reduction in cell viability after 72 hrs by resazurin dye based assay; conditions: Chlorocebus sabaeus
How it was run: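 Vero monkey kidney cells grown at 37 °C, 5 % CO2, in RPMI with 10 % heat-inactivated FBS. Seeded at 1.25 × 10^4 mL-1 with compound at 1000 to 1 µM (DMSO 0.01 % v/v). After 48 h, resazurin added for a further 24 h, then SDS. Absorbance read at 570/600 nm. IC50 from triplicates in four separate determinations.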

[2] = Selectivity index, ratio of IC50 for African green monkey Vero cells to IC50 for Trypanosoma cruzi IRHOD/CO/2008/SN3 DTU 1 epimastigotes; format: toxicity; conditions: read-out: Ratio IC50
How it was run: (§1)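 SI is Vero IC50 divided by the IC50 for the stated parasite form. For Vero cytotoxicity, cells were seeded at 1.25×10^4 mL^-1 with compounds at 1000–1 µM, incubated 48 h, then given resazurin for a further 24 h (72 h total), with absorbance read at 570/600 nm. Triplicate, four determinations.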

Trypanosoma cruzi [3] = experiment: Trypanocidal activity against Trypanosoma cruzi MHOM/Pe/2011/Arequipa DTU 5 amastigotes infected in African green monkey Vero cells after 72 hrs by Giemsa-staining based microscopic assay; format: functional, organism-based; conditions: MHOM/Pe/2011/Arequipa DTU 5, Vero
How it was run: (§2)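 Vero cells were seeded at 1×10^4/well on coverslips. After 24 h they were infected with culture-derived trypomastigotes (MOI 1:10, 24 h), then washed. Compounds were added at 100–0.2 µM (DMSO 0.01% v/v) for 72 h at 37 °C, 5% CO2. Slides were methanol-fixed and Giemsa-stained; amastigotes and infected cells were counted over 500 host cells. IC50 was derived by curve fitting; triplicate wells, four separate determinations.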

Trypanosoma cruzi [4] = experiment: Trypanocidal activity against Trypanosoma cruzi IRHOD/CO/2008/SN3 DTU 1 amastigotes infected in African green monkey Vero cells after 72 hrs by Giemsa-staining based microscopic assay; format: functional, organism-based; conditions: IRHOD/CO/2008/SN3 DTU 1, Vero; how it was run: as §2
Trypanosoma cruzi [5] = experiment: Trypanocidal activity against Trypanosoma cruzi IRHOD/CO/2008/SN3 DTU 1 trypamastigotes derived from infected Balb/c albino mouse after 24 hrs by resazurin dye based assay; format: functional, organism-based; conditions: IRHOD/CO/2008/SN3 DTU 1, 24 h
How it was run: (§3)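 Bloodstream trypomastigotes taken from mice at peak parasitaemia were seeded at 2×10^6 mL^-1 in RPMI with 10% FBS. Compounds were added at 50–0.2 µM and incubated 24 h at 37 °C, 5% CO2, then with resazurin for 4 h. SDS was added and absorbance read at 570/600 nm. IC50 was fitted; triplicate, four separate determinations.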

Trypanosoma cruzi [6] = experiment: Trypanocidal activity against Trypanosoma cruzi TINF/CH/1956/Tulahuen DTU 6 amastigotes infected in African green monkey Vero cells after 72 hrs by Giemsa-staining based microscopic assay; format: functional, organism-based; conditions: TINF/CH/1956/Tulahuen DTU 6, Vero; how it was run: as §2
Trypanosoma cruzi [7] = experiment: Trypanocidal activity against Trypanosoma cruzi TINF/CH/1956/Tulahuen DTU 6 trypamastigotes derived from infected Balb/c albino mouse after 24 hrs by resazurin dye based assay; format: functional, organism-based; conditions: TINF/CH/1956/Tulahuen DTU 6, 24 h; how it was run: as §3
[8] = Selectivity index, ratio of IC50 for African green monkey Vero cells to IC50 for Trypanosoma cruzi MHOM/Pe/2011/Arequipa DTU 5 trypamastigotes derived from infected Balb/c albino mouse; format: toxicity; conditions: read-out: Ratio IC50; how it was run: as §1
[9] = Selectivity index, ratio of IC50 for African green monkey Vero cells to IC50 for Trypanosoma cruzi IRHOD/CO/2008/SN3 DTU 1 amastigotes infected in African green monkey Vero cells; format: toxicity; conditions: read-out: Ratio IC50; how it was run: as §1
[10] = Selectivity index, ratio of IC50 for African green monkey Vero cells to IC50 for Trypanosoma cruzi IRHOD/CO/2008/SN3 DTU 1 trypamastigotes derived from infected Balb/c albino mouse; format: toxicity; conditions: read-out: Ratio IC50; how it was run: as §1
[11] = Selectivity index, ratio of IC50 for African green monkey Vero cells to IC50 for Trypanosoma cruzi TINF/CH/1956/Tulahuen DTU 6 amastigotes infected in African green monkey Vero cells; format: toxicity; conditions: read-out: Ratio IC50; how it was run: as §1
[12] = Selectivity index, ratio of IC50 for African green monkey Vero cells to IC50 for Trypanosoma cruzi TINF/CH/1956/Tulahuen DTU 6 trypamastigotes derived from infected Balb/c albino mouse; format: toxicity; conditions: read-out: Ratio IC50; how it was run: as §1
Trypanosoma cruzi [13] = experiment: Trypanocidal activity against Trypanosoma cruzi MHOM/Pe/2011/Arequipa DTU 5 amastigotes infected in African green monkey Vero cells assessed as reduction in infected cells after 72 hrs by Giemsa-staining based microscopic assay; format: functional, organism-based; conditions: MHOM/Pe/2011/Arequipa DTU 5, Vero
How it was run: (§4)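 Infected Vero cell cultures were exposed for 72 h to a range of concentrations. Infected cells were counted microscopically on Giemsa-stained preparations and expressed relative to infected untreated controls. Values are means of three separate determinations; IC50 was derived by curve fitting.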

Trypanosoma cruzi [14] = experiment: Trypanocidal activity against Trypanosoma cruzi MHOM/Pe/2011/Arequipa DTU 5 amastigotes infected in African green monkey Vero cells assessed as infected cells at 50 uM after 72 hrs by Giemsa-staining based microscopic assay relative to control; format: functional; how it was run: as §4
Mus musculus [15] = experiment: Toxicity in Balb/c mouse assessed as reduction in body mass at […], po once daily for 5 consecutive days starting from day 75 post infection relative to control; format: organism-based; set-up: scale not given: the % may be the effect or the level left; conditions: in vivo
How it was run: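 Infected female BALB/c mice, six per group, received oral doses of 20 mg·kg^-1/day for 5 consecutive days (total 100 mg·kg^-1) in 5% DMSO/0.5% HPMC vehicle, from day 10 or day 75 pi. Body mass and deaths were monitored during and after treatment.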

Mus musculus [16] = experiment: (§5) Hepatotoxicity in Balb/c mouse infected with Trypanosoma cruzi MHOM/Pe/2011/Arequipa DTU 5 trypamastigotes assessed as decrease in ratio of serum ALT to GPT level at […], po once daily for 5 consecutive days starting from day 75 post infection measured on day 81 post infection by biochemical analysis relative to control; format: toxicity, organism-based; set-up: scale not given: the % may be the effect or the level left; conditions: in vivo
Mus musculus [17] = experiment: as §5, with “change” for “decrease”, “total bilirubin” for “ratio of serum ALT to GPT”, “127” for “81”; format: toxicity, organism-based; conditions: in vivo
Trypanosoma cruzi [18] = experiment: Induction of mitochondrial membrane potential disruption in Trypanosoma cruzi MHOM/Pe/2011/Arequipa DTU 5 epimastigotes assessed as inhibition of DNA replication and RNA synthesis at IC25 after 72 hrs by acridine orange staining based flow cytometry relative to control; format: functional
How it was run: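 Arequipa epimastigotes were exposed for 72 h at IC25. DNA/RNA content was measured as acridine orange fluorescence by flow cytometry and compared with untreated control.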

[19] = target: Superoxide dismutase [Cu-Zn] (Homo sapiens, UniProt P00441); experiment: Inhibition of human erythrocyte CuZn-SOD by UV-Visible spectrophotometric method
How it was run: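 SOD activity of parasite Fe-SOD and human CuZn-SOD was measured spectrophotometrically by the Beyer and Fridovich method, with compounds at 1–100 µM. Values are averages of three rate determinations; IC50 was obtained by linear regression and differences were tested by Newman-Keuls.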

Mus musculus [20] = experiment: as §5, with “Cardiotoxicity” for “Hepatotoxicity”, “change” for “decrease”, “creatine kinase in muscle” for “serum ALT”, “brain” for “GPT level”, “10” for “75”, “16” for “81”; format: toxicity, organism-based; conditions: in vivo

Chain of Superoxide dismutase [Cu-Zn] (P00441 whole entry): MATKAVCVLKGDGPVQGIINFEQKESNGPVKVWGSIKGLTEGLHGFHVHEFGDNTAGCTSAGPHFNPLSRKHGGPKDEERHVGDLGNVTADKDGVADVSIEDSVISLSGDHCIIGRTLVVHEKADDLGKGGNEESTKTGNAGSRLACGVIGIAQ

Compound: COc1ccc(C(=O)CCN2CCN(c3ccc(Cl)cc3)CC2)cc1
- IC50 (Trypanosoma cruzi [1]): 6.3 µM
- IC50 (Vero): 300 µM
- selectivity ratio [2]: 47.8
- IC50 (Trypanosoma cruzi [3]): 3.6 µM
- IC50 (Trypanosoma cruzi [4]): 5.8 µM
- IC50 (Trypanosoma cruzi [5]): 3.9 µM
- IC50 (Trypanosoma cruzi [6]): 3.8 µM
- IC50 (Trypanosoma cruzi [7]): 2.9 µM
- selectivity ratio [8]: 89.6
- selectivity ratio [9]: 51.5
- selectivity ratio [10]: 76.1
- selectivity ratio [11]: 78.7
- selectivity ratio [12]: 103
- IC50 (Trypanosoma cruzi [13]): 6.4 µM
- Activity (Trypanosoma cruzi [14]): 15%
- Activity (Mus musculus [15]): > 10%
- Activity (Mus musculus [16]): <= 30%
- Activity (Mus musculus [17]): < 10%
- inhibition (INH) (Trypanosoma cruzi [18]): 18%
- IC50 [19]: 100 µM

Compound: COc1ccc(C(=O)CCN2CCN(c3ccc(F)cc3)CC2)cc1
- IC50 (Trypanosoma cruzi [1]): 2 µM
- IC50 (Vero): 55 µM
- selectivity ratio [2]: 27.9
- IC50 (Trypanosoma cruzi [3]): 0.6 µM
- IC50 (Trypanosoma cruzi [4]): 3.1 µM
- IC50 (Trypanosoma cruzi [5]): 1.4 µM
- IC50 (Trypanosoma cruzi [6]): 1.6 µM
- IC50 (Trypanosoma cruzi [7]): 1.2 µM
- selectivity ratio [8]: 49.1
- selectivity ratio [9]: 17.6
- selectivity ratio [10]: 39.9
- selectivity ratio [11]: 34.6
- selectivity ratio [12]: 47.4
- IC50 (Trypanosoma cruzi [13]): 1.9 µM
- Activity (Trypanosoma cruzi [14]): 7%
- Activity (Mus musculus [15]): > 10%
- Activity (Mus musculus [20]): < 10%
- Activity (Mus musculus [16]): <= 30%
- Activity (Mus musculus [17]): < 10%
- inhibition (INH) (Trypanosoma cruzi [18]): 24.6%
- IC50 [19]: 146 µM

Compound: O=C(Cn1ccnc1[N+](=O)[O-])NCc1ccccc1 [BENZNIDAZOLE]
- IC50 (Vero): 23.2 µM
- IC50 (Trypanosoma cruzi [3]): 8.3 µM
- IC50 (Trypanosoma cruzi [6]): 10 µM
- IC50 (Trypanosoma cruzi [7]): 15.1 µM
- IC50 (Trypanosoma cruzi [13]): 15.1 µM
- Activity (Trypanosoma cruzi [14]): 20%
- inhibition (INH) (Trypanosoma cruzi [18]): 22.4%

Compound: COc1ccc(C(=O)CCN2CCN(c3ccc([N+](=O)[O-])cc3)CC2)cc1
- IC50 (Trypanosoma cruzi [1]): 22 µM
- IC50 (Vero): 587 µM
- selectivity ratio [2]: 26.7
- IC50 (Trypanosoma cruzi [3]): 29.4 µM
- IC50 (Trypanosoma cruzi [4]): 30.5 µM
- IC50 (Trypanosoma cruzi [5]): 3.1 µM
- IC50 (Trypanosoma cruzi [6]): 33.6 µM
- IC50 (Trypanosoma cruzi [7]): 14.5 µM
- selectivity ratio [8]: 50.4
- selectivity ratio [9]: 19.2
- selectivity ratio [10]: 187
- selectivity ratio [11]: 17.5
- selectivity ratio [12]: 40.6
- IC50 (Trypanosoma cruzi [13]): 47.9 µM
- Activity (Trypanosoma cruzi [14]): 52%
- Activity (Mus musculus [15]): > 10%
- Activity (Mus musculus [20]): < 10%
- Activity (Mus musculus [17]): < 10%
- inhibition (INH) (Trypanosoma cruzi [18]): 72.9%
- IC50 [19]: > 100 µM
